In brackets after ≈: the same amount, converted by molar mass.
Key:
Type in all cases: functional
[1] = system: Mycobacterium tuberculosis; assay: Antibacterial activity against multi drug resistant Mycobacterium tuberculosis 421/96 isolate
How it was run: (§1)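 MIC against clinical MTB isolates by the macrodilution broth method in Middlebrook broth enriched with 10% ADC. Values are in µg/mL.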

[2] = system: Mycobacterium tuberculosis; assay: Antibacterial activity against multi drug resistant Mycobacterium tuberculosis 134/02 isolate; how it was run: as §1
[3] = system: Mycobacterium tuberculosis; assay: Antibacterial activity against multi drug resistant Mycobacterium tuberculosis 520/98 isolate; how it was run: as §1
[4] = system: Mycobacterium tuberculosis; assay: Antibacterial activity against multi drug resistant Mycobacterium tuberculosis 482/98 isolate; how it was run: as §1
[5] = system: Mycobacterium tuberculosis; assay: Antibacterial activity against multi drug resistant Mycobacterium tuberculosis 296/04 isolate; how it was run: as §1
[6] = system: Mycobacterium tuberculosis; assay: Antibacterial activity against multi drug resistant Mycobacterium tuberculosis 326/04 isolate; how it was run: as §1
[7] = system: Mycobacterium tuberculosis; assay: Antibacterial activity against multi drug resistant Mycobacterium tuberculosis 43/05 isolate; how it was run: as §1
[8] = system: Mycobacterium tuberculosis; assay: Antibacterial activity against multi drug resistant Mycobacterium tuberculosis 149/03 isolate; how it was run: as §1
[9] = system: Mycobacterium tuberculosis; assay: Antibacterial activity against multi drug resistant Mycobacterium tuberculosis 275/05 isolate; how it was run: as §1
[10] = system: Mycobacterium tuberculosis; assay: Antibacterial activity against multi drug resistant Mycobacterium tuberculosis 586/98 isolate; how it was run: as §1
[11] = system: Mycobacterium tuberculosis; assay: Antibacterial activity against multi drug resistant Mycobacterium tuberculosis 158/97 isolate; how it was run: as §1

Compound `Cc1c(CN2CCSCC2)cc(-c2ccc(F)cc2)n1-c1ccccc1F` has an MIC [1] of 2 µg/mL (≈ 5.2 µM), an MIC [2] of 2 µg/mL (≈ 5.2 µM) and an MIC [3] of 2 µg/mL (≈ 5.2 µM). It also gave an MIC [4] of 2 µg/mL (≈ 5.2 µM), an MIC [5] of 2 µg/mL (≈ 5.2 µM) and an MIC [6] of over 32 µg/mL. It also gave an MIC [7] of 0.5 µg/mL (≈ 1.3 µM), an MIC [8] of 2 µg/mL (≈ 5.2 µM) and an MIC [9] of 2 µg/mL (≈ 5.2 µM). The MIC [10] was 2 µg/mL (≈ 5.2 µM) and the MIC [11] was 0.5 µg/mL (≈ 1.3 µM).

`Cc1ccc(-c2cc(CN3CCSCC3)c(C)n2-c2ccc(F)cc2)cc1` was tested, and the MIC [1] was 0.5 µg/mL (≈ 1.31 µM), the MIC [2] was 0.5 µg/mL (≈ 1.31 µM) and the MIC [3] was 0.5 µg/mL (≈ 1.31 µM). For the same compound, the MIC [4] was 0.5 µg/mL (≈ 1.31 µM), the MIC [5] was 0.5 µg/mL (≈ 1.31 µM) and the MIC [6] was 32 µg/mL (≈ 84.1 µM). For the same compound, the MIC [7] was 0.5 µg/mL (≈ 1.31 µM), the MIC [8] was 0.5 µg/mL (≈ 1.31 µM) and the MIC [9] was 0.5 µg/mL (≈ 1.31 µM). For the same compound, the MIC [10] was 0.5 µg/mL (≈ 1.31 µM) and the MIC [11] was 0.5 µg/mL (≈ 1.31 µM).

— ChEMBL document CHEMBL1145326, “Antimycobacterial agents. Novel diarylpyrrole derivatives of BM212 endowed with high activity toward Mycobacterium tuberculosis and low cytotoxicity” (2006)
